ChEMBL document CHEMBL3751835, “Discovery of the imidazole-derived GPR40 agonist AM-3189” (Bioorg Med Chem Lett, 2016)
pEC50: −log10 of the molar value. Active and inactive are the calls of the source. The rule behind the calls is not given here.

What was measured:
[1] = Volume of distribution at steady state in cynomolgus monkey at 0.5 mg/kg, iv; assay type: ADME, organism-based, Macaca fascicularis; conditions: in vivo, read-out: Vdss
Outline: (§1)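 Oral doses given as a suspension in aqueous 1% Tween 80 in 1% methylcellulose; IV doses formulated in 10% N,N-dimethylacetamide, 10% ethanol, 30% propylene glycol, 50% sterile water. Animals per species: mouse n = 2 (plasma from two mice at each time point), rat n = 2, dog n = 3, cynomolgus monkey n = 3.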

Pancreatic islet = test: Induction of glucose-stimulated insulin release in human GPR40 knock-in mouse pancreatic islets by insulin ELISA in presence of 0.1% human serum albumin and glucose; assay type: functional
Outline: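 Islets were isolated from knock-in mice in which the mouse GPR40 gene is replaced by human GPR40. Glucose-stimulated insulin secretion was measured in buffer containing 16.7 mM glucose and 0.1% human serum albumin.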

[2] = Oral bioavailability in mouse at 5 mg/kg; assay type: ADME, organism-based; conditions: in vivo; outline: as §1
[3] = Cmax in dog at 2 mg/kg, po; assay type: ADME, organism-based, Canis lupus familiaris; parameters: dose 2 mg/kg, route oral; conditions: in vivo; outline: as §1
[4] = Clearance in cynomolgus monkey at 0.5 mg/kg, iv; assay type: ADME, organism-based, Macaca fascicularis; conditions: in vivo; outline: as §1
[5] = Oral bioavailability in cynomolgus monkey at 5 mg/kg; assay type: ADME, organism-based, Macaca fascicularis; conditions: in vivo; outline: as §1
[6] = Half life in mouse at 1 mg/kg, iv; assay type: ADME, organism-based; conditions: in vivo; outline: as §1
[7] = system: GPR40 (hamster, Mesocricetus auratus); test: Agonist activity at hamster GPR40 in presence of 0.01% human serum albumin
[8] = target: Free fatty acid receptor 1 (Rattus norvegicus, UniProt Q8K3T4); test: Agonist activity at rat GPR40 in presence of 0.01% human serum albumin
Free fatty acid receptor 1, sequence (Q8K3T4 whole entry): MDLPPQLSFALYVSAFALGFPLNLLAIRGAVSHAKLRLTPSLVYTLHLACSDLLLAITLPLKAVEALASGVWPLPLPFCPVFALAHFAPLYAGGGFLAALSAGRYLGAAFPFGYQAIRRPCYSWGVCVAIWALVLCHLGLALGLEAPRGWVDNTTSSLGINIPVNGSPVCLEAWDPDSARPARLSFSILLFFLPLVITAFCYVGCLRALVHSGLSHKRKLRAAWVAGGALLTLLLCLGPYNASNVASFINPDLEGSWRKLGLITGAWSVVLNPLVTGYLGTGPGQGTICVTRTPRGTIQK

[9] = Cmax in rat at 2 mg/kg, po; assay type: ADME, organism-based; parameters: dose 2 mg/kg, route oral; conditions: in vivo; outline: as §1
[10] = Cmax in cynomolgus monkey at 5 mg/kg, po; assay type: ADME, organism-based, Macaca fascicularis; parameters: dose 5 mg/kg, route oral; conditions: in vivo; outline: as §1
MDR1 = test: Permeability across basolateral to apical side in MDCK cells expressing MDR1; assay type: ADME, cell-based, Canis lupus familiaris; conditions: dog, read-out: permeability
[11] = target: T1, Peroxisome proliferator-activated receptor delta (Homo sapiens) (UniProt Q03181); test: Activity at PPARdelta (unknown origin) by cell based assay
T1 sequence (whole entry): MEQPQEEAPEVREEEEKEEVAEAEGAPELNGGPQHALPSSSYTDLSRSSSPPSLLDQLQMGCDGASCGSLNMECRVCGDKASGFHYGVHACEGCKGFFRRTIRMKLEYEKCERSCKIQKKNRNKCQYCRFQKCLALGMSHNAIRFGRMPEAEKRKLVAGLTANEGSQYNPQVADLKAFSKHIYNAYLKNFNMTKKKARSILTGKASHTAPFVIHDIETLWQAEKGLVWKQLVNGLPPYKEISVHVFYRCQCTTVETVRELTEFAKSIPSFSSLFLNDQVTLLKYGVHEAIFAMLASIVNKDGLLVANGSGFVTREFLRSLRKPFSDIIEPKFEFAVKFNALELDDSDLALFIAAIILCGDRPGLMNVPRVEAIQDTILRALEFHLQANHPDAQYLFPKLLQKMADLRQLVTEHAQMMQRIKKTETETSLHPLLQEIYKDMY

[12] = Cmax in mouse at 5 mg/kg, po; assay type: ADME, organism-based; parameters: dose 5 mg/kg, route oral; conditions: in vivo; outline: as §1
[13] = Agonist activity at dog GPR40 in presence of 0.01% human serum albumin; parameters: species or system Canis lupus familiaris

Question: Which results are given for `Cc1cc(Cl)ccc1-c1cccc(COc2ccc([C@H](CC(=O)O)c3nccn3C)cc2)c1`?
Answer: Vd [1]: 1.6 L/kg; Activity (Pancreatic islet): Active; bioavailability [2]: 100%; Cmax [3]: 4400 nM; clearance [4]: 4.5 mL/min/kg; bioavailability [5]: 34%; half-life [6]: 1.5 h; Activity [7]: inactive; pEC50 [8]: 6.19; Cmax [9]: 770 nM; Cmax [10]: 1190 nM; Papp B→A (MDR1): 31 ×10⁻⁶ cm/s; Activity [11]: inactive; Cmax [12]: 4890 nM; pEC50 [13]: 7.43
